Compound activity from PubChem.
Only some compounds are listed: those with a hit (about 3.8% of all), similar ones and a draw of the others.
MC4R barr agon: human MC4R agonism via beta-arrestin; P32245; U2OS MC4R beta-arrestin complementation, luminescence; percent of melanotan II response, DMSO zero; activation, % at 8.9 µM; 360,000 tested, 0.98% active; AID 540308;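 active means activation above a per-plate cutoff, the mean activation of sample wells on that plate plus 3 SD, cut at about 8% in these data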
Target sequence (P32245 whole entry, looked up): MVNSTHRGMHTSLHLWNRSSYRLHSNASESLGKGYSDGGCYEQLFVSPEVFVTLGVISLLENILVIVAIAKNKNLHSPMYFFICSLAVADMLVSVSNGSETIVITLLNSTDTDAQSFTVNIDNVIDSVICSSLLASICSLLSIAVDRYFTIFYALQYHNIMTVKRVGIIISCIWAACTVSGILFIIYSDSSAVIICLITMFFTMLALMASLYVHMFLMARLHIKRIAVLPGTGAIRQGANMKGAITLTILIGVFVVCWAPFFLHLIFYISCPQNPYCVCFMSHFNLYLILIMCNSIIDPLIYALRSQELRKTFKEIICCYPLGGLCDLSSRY
TMEM16A inh: blocks the mouse calcium-activated chloride channel TMEM16A | Q8BHY3 | HEK293 TMEM16A/YFP iodide influx fluorescence, ionomycin | normalized B-score (activity score, 25-100; higher = stronger inhibition) at 10 µM | 310,000 tested, 1.2% active;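 active means ratio plate-corrected score three or more library SD toward inhibition, starting fluorescence score within five deviations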;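 further: score derived from kinetic fluorescence span divided by baseline fluorescence per well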
TMEM16A act: activators or potentiators of mouse TMEM16A chloride channel | 340,000 tested, 0.3% active | B-score at 10 µM | AID 623877 | HEK293 TMEM16A/YFP-H148Q/I152L, iodide quench fluorescence; stronger effect = lower value | Q8BHY3;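 active means fluorescence-ratio B-score plate-corrected deviation score at least 3 library SD below zero, with starting fluorescence score within 5 deviations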;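 further: channel opened by trigger with iodide after compound preincubation; score built on the fluorescence ratio of max minus min over baseline; more negative score means more quench and so TMEM16A activation or potentiation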
CSC inhib: cancer stem cell inhibition; cancer stem cell-like cells viability, luminescence; inhibition, % at 7.5 µM; 300,000 tested, 1.1% active; AID 2717; in the data active means inhibition above about 75%; inconclusive means no clear call, values can overlap the other calls; tested in HMLE shEcad cells
MC4R antag cAMP: human MC4R antagonism in cAMP assay | P32245 | MC4R-expressing cells, MTII-stimulated cAMP, LANCE TR-FRET | inhibition, % at 6.5 µM | 360,000 tested, 0.48% active;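 active means inhibition above its plate's cutoff, the mean of tested wells on that plate plus 3 SD, cut at about 29% in these data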
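system = U2OS cells with stable human MC4R expression | also added = Melanotan II challenge after compound preincubation | dosing = one concentration, 6.5 µM nominal | incubation = compound 30 min, challenge 1 h, detection 1 h | measured by = TR-FRET with Eu-cAMP and labeled anti-cAMP, 671 nm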
Beta apoptosis: beta cell apoptosis inhibition; INS-1E cytokine-induced death, ATP luminescence, 48 h; percent of positive-control rescue, neutral wells zero; AID 435005; 300,000 tested, 0.8% active; protection from apoptosis, % (no concentration beside the values);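 active means Every replicate reaches about 75%, or at least half do and their mean reaches it too, limit read from the data; inconclusive means At least half of replicates reach the limit but their mean does not; inactive means Under half of replicates reach the limit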;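 further: higher means more ATP so stronger rescue from cytokine killing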
U2OS cAMP counter: U2OS forskolin cAMP inhibition counter-screen | shares compounds with MC4R antag cAMP | parental U2OS, LANCE TR-FRET | inhibition, % at 6.5 µM | 1,600 tested, 26% active | AID 602193;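 active means mean inhibition over triplicates above the low-control well mean plus 3 SD, set per campaign, cut at about 13% in these data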;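 further: signal is single emission at 671 nm which falls as cellular cAMP rises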
MC4R antag conf: human MC4R cAMP antagonism confirmation; shares compounds with MC4R antag cAMP; MC4R-expressing cells, MTII-stimulated cAMP, TR-FRET; inhibition, % at 6.5 µM; 1,600 tested, 27% active; AID 602195; in the data active means inhibition above about 29%
Of the large screens only hits and unclear results are named; the others gave an inactive call (follow-up assays come after a bar, where shown).

CCN(CC)S(=O)(=O)c1ccc(C(C)NC(=O)Cc2c[nH]c3ccccc23)cc1 (stereo unspecified)	none
CCC(C)(C)NC(=O)CN(CC1CCCO1)C(=O)CCC(=O)Nc1nccs1 (stereo unspecified)	MC4R antag cAMP 34.5 (no result: Beta apoptosis) | U2OS cAMP counter inactive | MC4R antag conf inactive
Cc1cc(C(=O)COc2cc(F)ccc2[N+](=O)[O-])c(C)n1CC1CCCO1 (stereo unspecified)	MC4R antag cAMP 32.5 (no result: TMEM16A inh) | U2OS cAMP counter inactive | MC4R antag conf inactive
CCCCOC(=O)Nc1ccc(N2CCOCC2)cc1	none
COc1cccc(NC(=O)Nc2nnc(-c3ccccc3SCc3ccccc3)s2)c1	none
COc1ccc(/C=N/NC(=O)C2COc3ccccc3O2)cc1OC (stereo unspecified)	MC4R antag cAMP 28.8 | U2OS cAMP counter inactive | MC4R antag conf inactive
COc1ccc(CCN2CCCC(CN(C)C(=O)c3ccoc3)C2)cc1 (stereo unspecified)	none
Cc1ccc(NC(=O)Cc2ccc(-n3cccc3)cc2)c(C)c1	none
Cc1ccc(-c2nn(-c3ccccc3)cc2C(=O)Nc2ccc(C(=O)O)cc2)cc1	MC4R antag cAMP 33 | U2OS cAMP counter inactive | MC4R antag conf inactive
Cc1nn(-c2ccccc2)c(C)c1NC(=O)COc1cc(F)ccc1[N+](=O)[O-]	none (no result: TMEM16A inh)
COc1ccc(OC)c2c1C(=O)C(Cl)=C(Cl)C2=O	CSC inhib 96.4, MC4R antag cAMP 32.0, Beta apoptosis 114.2 | U2OS cAMP counter 72.7 | MC4R antag conf 48.7
NS(=O)(=O)c1ccc(CCNS(=O)(=O)c2ccc(Cl)nc2)cc1	MC4R antag cAMP 35 | U2OS cAMP counter 19 | MC4R antag conf inactive
O=[N+]([O-])c1ccc(C[n+]2cccc3ccccc32)cc1	none
Cc1cc(C)c(C)c(S(=O)(=O)Nc2ccccc2N2CCOCC2)c1C	none (no result: TMEM16A inh)
CC(C)(C)C(=O)COC(=O)c1ccc2c(c1)C(=O)N(Cc1ccco1)C2=O	MC4R antag cAMP 37.0 | U2OS cAMP counter inactive | MC4R antag conf inactive
O=C1NC(=O)/C(=C\c2ccccc2OCc2ccccc2)S1	MC4R antag cAMP 39.4 (no result: CSC inhib) | U2OS cAMP counter inactive | MC4R antag conf inactive
CC(NC(=O)c1ccc(OC2CCN(Cc3ccccn3)CC2)cc1)c1nccs1 (stereo unspecified)	MC4R antag cAMP 28.9 | U2OS cAMP counter inactive | MC4R antag conf inactive
N#CCCN(C(=O)CN1CCN(S(=O)(=O)c2ccc3c(c2)OCCO3)CC1)c1ccc(F)cc1	none (no result: TMEM16A inh, CSC inhib)
CCOC(=O)Cn1nnnc1CN(Cc1ccccc1)Cc1cc2cc(CC)ccc2[nH]c1=O	TMEM16A inh 25, MC4R antag cAMP 30 | U2OS cAMP counter inactive | MC4R antag conf inactive
Cc1cccc(N2CCN(S(=O)(=O)c3ccc4[nH]c(=O)ccc4c3)CC2)c1C	none
CS(=O)(=O)/C(C#N)=C/c1cccn1S(=O)(=O)c1ccccc1	none (no result: CSC inhib, Beta apoptosis)
Cc1cccn2c(CN3CCSCC3)c(C(=O)N3CCOCC3)nc12	MC4R antag cAMP 29 | U2OS cAMP counter inactive | MC4R antag conf inactive
Cc1csc(CN(C)C(=O)CC2C(=O)NCCN2Cc2ccc(-c3ccccc3)cc2)n1 (stereo unspecified)	MC4R antag cAMP 29 | U2OS cAMP counter inactive | MC4R antag conf inactive
N#Cc1ccc(C23OCCN2CCn2nc4ccccc4c23)cc1 (stereo unspecified)	none (no result: TMEM16A inh, TMEM16A act, CSC inhib)
CN=C1c2cc3cc(OC)ccc3n2CCN1Cc1ccccc1	none (no result: TMEM16A inh, CSC inhib, Beta apoptosis)
Cn1cc(CN2C[C@H]3CC[C@H]2C3)c(-c2ccccc2F)n1	MC4R antag cAMP 29 | U2OS cAMP counter inactive | MC4R antag conf inactive
O=C(COc1ccc([N+](=O)[O-])cc1)Nc1ccc2c(c1)OCO2	MC4R antag cAMP 32.2 (no result: Beta apoptosis) | U2OS cAMP counter inactive | MC4R antag conf inactive
COc1ccccc1C(=O)NCCC(=O)NCC(c1ccc(F)cc1)N1CCOCC1 (stereo unspecified)	none
C[C@@H]1CN([C@H](C)CO)C(=O)CCCn2nncc2CO[C@H]1CN(C)Cc1ccc(C(F)(F)F)cc1	MC4R antag cAMP 31 (no result: TMEM16A inh, TMEM16A act, CSC inhib, Beta apoptosis) | U2OS cAMP counter inactive | MC4R antag conf inactive
CCOc1ccccc1OCC(=O)Oc1ccc(C)c(C)c1	MC4R antag cAMP 28.6 | U2OS cAMP counter inactive | MC4R antag conf inactive
CCOC(=O)c1ccc(N/C=C/C(=O)C(C)(C)C)cc1	MC4R antag cAMP 30.5 | U2OS cAMP counter inactive | MC4R antag conf inactive
Cc1c(C)n2c(SCC(=O)N3CCOCC3)nnc2[nH]c1=O	none
COc1cccc(-c2cnc3c(NC(C)=O)cc(-c4ccc(OC)c(OC)c4)cn23)c1	none (no result: TMEM16A inh, TMEM16A act, CSC inhib, Beta apoptosis)
Cc1ccc(-c2c(CC(=O)O)c(C)nc3sc4c(c23)CCCC4)cc1	MC4R antag cAMP 29 | U2OS cAMP counter inactive | MC4R antag conf inactive
N#CCCN(C(=O)COC(=O)c1ccc(Cl)nc1)c1ccc2c(c1)OCCO2	none (no result: TMEM16A inh, TMEM16A act, CSC inhib, Beta apoptosis)
CCOC(=O)[C@H]1[C@H]2COc3ccc(C)cc3[C@@H]2N2C(=O)c3cc(Cl)ccc3NC(=O)[C@@]12C	none
Cc1cc(C=O)c(C)n1-c1cccc(C(=O)O)c1	MC4R antag cAMP 33.2 | U2OS cAMP counter inactive | MC4R antag conf inactive
COC(=O)C1=C(C(=O)OC)SC2(S1)C(C(=O)OC)=C(C(=O)OC)SC1=C2c2cc(C)cc(C)c2NC1(C)C	MC4R antag cAMP 53.5 (no result: Beta apoptosis) | U2OS cAMP counter 15.0 | MC4R antag conf 39.9
CCCCCCCCCc1nc2sc3c(c2c(=O)n1NC(=O)c1ccc([N+](=O)[O-])cc1)CC(C)(C)OC3	none
O=C(NCc1cccnc1)c1cc(C2CCCCN2C(=O)c2ccccc2)on1 (stereo unspecified)	none (no result: TMEM16A inh, TMEM16A act, CSC inhib, Beta apoptosis)
CC(NC(=O)c1ccccc1)C(=O)OCC(=O)c1c(N)n(C)c(=O)n(C)c1=O (stereo unspecified)	none (no result: TMEM16A inh, CSC inhib)
O=C(COC(=O)C12CC3CC(CC(Cl)(C3)C1)C2)Nc1ccccc1	none (no result: TMEM16A inh)
CCOC(=O)c1sc(N(Cc2ccccc2)C(=O)COC(=O)c2ccccc2O)nc1C	none
COCCNc1nc(Oc2ccc(NC(C)=O)cc2)c2sc(-c3ccccc3)cc2n1	MC4R antag cAMP 46.6 (no result: TMEM16A inh, TMEM16A act, CSC inhib, Beta apoptosis) | U2OS cAMP counter inactive | MC4R antag conf inactive
CCn1cc(CCC(=O)NCc2cccc(OC)c2OC)c2ccccc21	MC4R antag cAMP 31 | U2OS cAMP counter inactive | MC4R antag conf inactive
COc1ccc(/C=C(\C#N)C(=O)Nc2cccc3ncccc23)cc1OC	MC4R antag cAMP 31 | U2OS cAMP counter inactive | MC4R antag conf inactive
